Our source for the Activity and IC50 values is ChEMBL document CHEMBL3102836, “Dioxatricyclic and oxabicyclic polyketides from Trichocladium opacum” (J Nat Prod, 2014).

As usually defined, the pIC50 is −log10 of the IC50, conventionally taken in molar units. A lower pIC50 goes with a high IC50.

Molecules are shown by their SMILES. pIC50: −log10 of the molar value. The source made the active and inactive calls. The rule behind the calls is not given here.

What all share (format): functional, cell-based
Assay [1] concerns HeLa. Nature of the assay: Cytotoxicity against human HeLa cells at 20 ug/ml after 48 hrs by MTS assay. The gist of the method: (§1)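 Single-concentration test at 20 μg/mL. Triplicate wells seeded at (2−5) × 10^3 cells, attached overnight, then medium replaced with compound-containing medium (100 mM DMSO stock; vehicle wells 0.1% DMSO); cisplatin positive control. 48 h exposure at 37 °C, humidified 5% CO2. MTS added, 90 min at 37 °C in dark, read at 490 nm.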

Assay [2] deals with HCT-116. Briefly: Cytotoxicity against human HCT116 cells at 20 ug/ml after 48 hrs by MTS assay. The method in brief:
as §1

Assay [3] deals with SW480. Nature of the assay: Cytotoxicity against human SW480 cells at 20 ug/ml after 48 hrs by MTS assay. The gist of the method: as §1
In general terms: Tetrazolium dyes change colour on reduction, which living cells bring about.

The test system of assay [4] is A549. Nature of the assay: Cytotoxicity against human A549 cells at 20 ug/ml after 48 hrs by MTS assay. The gist of the method:
as §1

Assay [5] deals with HCT-116. Briefly: Cytotoxicity against human HCT116 cells after 48 hrs by MTS assay. As to conditions: HCT-116, 48 h. The gist of the method: (§2)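 Triplicate wells seeded at (2−5) × 10^3 cells (by growth rate), attached overnight, then medium replaced with medium carrying serial dilutions from 100 mM DMSO stocks (vehicle wells 0.1% DMSO); cisplatin positive control. 48 h at 37 °C, humidified 5% CO2. MTS added, 90 min at 37 °C in dark, absorbance 490 nm; IC50 reported.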

Assay [6] has as its system SW480. Briefly: Cytotoxicity against human SW480 cells after 48 hrs by MTS assay. As to conditions: SW480, 48 h. The method in brief:
as §2

Assay [7] concerns A549. Briefly: Cytotoxicity against human A549 cells after 48 hrs by MTS assay. As to conditions: A549, 48 h. The gist of the method: as §2
Assay [8] deals with HeLa. Nature of the assay: Cytotoxicity against human HeLa cells after 48 hrs by MTS assay. The method in brief:
as §2

With `C[C@@H]1C=C[C@H](O)[C@H]2O[C@@]3(C)OC(=O)[C@@]12[C@H]3O`, the result with HeLa [1], in the assay on HCT-116 [2], in the assay with SW480 [3] and in the assay with A549 [4] was inactive.

`C[C@@H]1CC[C@H](O)[C@H]2O[C@@]3(C)OC(=O)[C@@]12[C@H]3O`: in the assay with HeLa [1], the result was inactive. For the same compound, the pIC50 with HCT-116 [5] is 4.25; in the assay on SW480 [6], 4.28; with A549 [7], 4.21.

With `C[C@@H](O)[C@@H](O)[C@]12C(=O)O[C@H](C=C[C@@H]1C)[C@H]2O`, the pIC50 in the assay with HCT-116 [5] is 4.38; in the assay on SW480 [6], 4.36; in the assay on HeLa [8], 4.35; with A549 [7] it was 4.28.

On to `C[C@@H]1C=C[C@H](O)[C@H]2O[C@@]3(C)OC(=O)[C@@]12[C@@H]3O`, for which, in the assay with HeLa [1], the outcome was inactive. The pIC50 was 4.31 in the assay on HCT-116 [5], 4.26 in the assay with SW480 [6] and 4.08 in the assay with A549 [7].

As for `COC(=O)[C@]12[C@H](C)[C@H](C[C@H](O)[C@H]1O)O[C@H]2C(C)=O`, the outcome with HeLa [1], in the assay with HCT-116 [2], in the assay on SW480 [3] and with A549 [4] was inactive.
